ChEMBL document CHEMBL3407422, “2-(2-oxo-morpholin-3-yl)-acetamide derivatives as broad-spectrum antifungal agents” (J Med Chem, 2015)
Converted amounts (≈) assume the structure as drawn.

Test system: Candida albicans
Experiment: Antifungal activity against Candida albicans SC5314 after 24 hrs
Assay type: functional
Outline: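 Overnight YPD cultures diluted in PBS (1/200 for C. albicans, 1/400 for C. glabrata). Cells treated with compound, or 2.5% DMSO as solvent control, for 24 h at 37 °C. CFUs then counted; MFC is the concentration giving 99% killing of the inoculum.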

Structure (SMILES) | MFC99 [µg/mL]
CCN1CC(C)(C)OC(=O)C1CC(=O)Nc1ccccn1 (stereo unspecified) | >50
CC(C)c1ccc(NC(=O)CC2C(=O)OC(C)(C)CN2S(C)(=O)=O)cc1 (stereo unspecified) | >25
CCCN1CC(C)(C)OC(=O)C1CC(=O)Nc1ccc(C(C)C)cc1 (stereo unspecified) | >25
CCN1CC(C)(C)OC(=O)C1CC(=O)Nc1ccncn1 (stereo unspecified) | >50
CCN1CCOCC1CC(=O)Nc1ccc(C(C)C)cc1 (stereo unspecified) | >50
CCN1CC(C)(C)OC(=O)C1CC(=O)NCCc1ccccc1 (stereo unspecified) | 25 (≈ 78.5 µM)
CC(C)c1ccc(NC(=O)CC2C(=O)OC(C)(C)CN2C(C)C)cc1 (stereo unspecified) | >25
C[C@@H]1[C@H](O)[C@@H](C)/C=C/C=C/C=C/C=C/C=C/C=C/C=C/[C@H](O[C@@H]2O[C@H](C)[C@@H](O)[C@H](N)[C@@H]2O)C[C@@H]2O[C@](O)(C[C@@H](O)C[C@@H](O)[C@H](O)CC[C@@H](O)C[C@@H](O)CC(=O)O[C@H]1C)C[C@H](O)[C@H]2C(=O)O [AMPHOTERICIN B] | 1.6 (≈ 1.73 µM)
CC(C)c1ccc(NC(=O)CC2C(=O)OC(C)(C)CN2c2ccccc2)cc1 (stereo unspecified) | >50
CCN1CC(C)(C)OC(=O)C1CC(=O)Nc1ccncc1 (stereo unspecified) | >50
CCN1CC(C)(C)OC(=O)C1CC(=O)N1CCOCC1 (stereo unspecified) | >50
CCN1CC(C)(C)OC(=O)C1CC(=O)NCc1cccs1 (stereo unspecified) | 25 (≈ 80.5 µM)
CCN1CC(C)(C)OC(=O)C1CC(=O)NCc1cccc(OC)c1 (stereo unspecified) | 25 (≈ 74.8 µM)
CC(C)c1ccc(NC(=O)CC2C(=O)OC(C)(C)CN2C2CCCC2)cc1 (stereo unspecified) | >25
CC(C)c1ccc(NC(=O)CC2C(=O)OC(C)(C)CN2C)cc1 (stereo unspecified) | >25
CCN1CC(C)(C)OC(=O)C1CC(=O)NCc1ccc(Cl)c(Cl)c1 (stereo unspecified) | 12.5 (≈ 33.5 µM)
CCN1CC(C)(C)OC(=O)C1CC(=O)Nc1cccnc1 (stereo unspecified) | >50
CCN1CC(C)(C)OC(=O)C1CC(=O)Nc1c(C)noc1C (stereo unspecified) | >50
CCN1CC(C)(C)OC(=O)C1CC(=O)NCC1CCCCC1 (stereo unspecified) | 25 (≈ 80.5 µM)
CCN1CC(C)(C)OC(=O)C1CC(=O)Nc1ccc2scnc2c1 (stereo unspecified) | >50
CCNC(=O)CC1C(=O)OC(C)(C)CN1CC (stereo unspecified) | 50 (≈ 206 µM)

Structure (SMILES) | MFC99 [µg/mL]
CC(C)c1ccc(NC(=O)CC2C(=O)OC(C)(C)CN2Cc2ccccc2)cc1 (stereo unspecified) | >50
CCN1CC(C)(C)OC(=O)C1C(C)(C)C(=O)Nc1ccc(C(C)C)cc1 (stereo unspecified) | >50
CCN1CC(C)(C)OC(=O)C1CC(=O)NCc1ccccc1 (stereo unspecified) | 12.5 (≈ 41.1 µM)
CCN1CC(C)(C)OC(=O)C1CC(=O)N(C)c1ccccc1 (stereo unspecified) | >50
CC(C)c1ccc(NC(=O)CC2C(=O)OC(C)(C)CN2CCF)cc1 (stereo unspecified) | >25
CCN1CC(C)(C)OC(=O)C1CC(=O)NC1CCCC1 (stereo unspecified) | 50 (≈ 177 µM)
CCN1CC(C)(C)OC(=O)C1CC(=O)NC1CCCCC1 (stereo unspecified) | 50 (≈ 169 µM)
CCN(CC)C(=O)CC1C(=O)OC(C)(C)CN1CC (stereo unspecified) | >50
CCN1CC(C)(C)OC(=O)C1CC(=O)NCCC(C)(C)C (stereo unspecified) | 25 (≈ 83.8 µM)
CC(C)c1ccc(NC(=O)CC2C(=O)OC(C)(C)CN2C2CC2)cc1 (stereo unspecified) | >25
CCCNC(=O)CC1C(=O)OC(C)(C)CN1CC (stereo unspecified) | 25 (≈ 97.5 µM)
CC(C)c1ccc(NC(=O)CC2NCC(C)(C)OC2=O)cc1 (stereo unspecified) | >25
CCN1CC(C)(C)OC(=O)C1CC(=O)NCc1cccc(Cl)c1 (stereo unspecified) | 6.25 (≈ 18.4 µM)
CC(=O)N1CC(C)(C)OC(=O)C1CC(=O)Nc1ccc(C(C)C)cc1 (stereo unspecified) | >25
CCN1C(CC(=O)Nc2ccc(C(C)C)cc2)C(=O)OC(C)(C)C1(C)C (stereo unspecified) | >25
CCN1CC(C)(C)OC(=O)C1CC(=O)NCc1ccccc1Cl (stereo unspecified) | 25 (≈ 73.8 µM)
CCN1CC(C)(C)OC(=O)C1CC(=O)NCc1ccco1 (stereo unspecified) | 50 (≈ 170 µM)
CC(C)c1ccc(NC(=O)CC2C(=O)OC(C)(C)CN2CC(F)(F)F)cc1 (stereo unspecified) | >25
CCN1CC(C)(C)OC(=O)C1CC(=O)NCc1cccc(C)c1 (stereo unspecified) | 12.5 (≈ 39.3 µM)
CCN1CC(C)(C)OC(=O)C1CC(=O)NCc1cccc(C(F)(F)F)c1 (stereo unspecified) | 25 (≈ 67.1 µM)
